Assay results published in ChEMBL document CHEMBL2311339, “Identification of GZD824 as an orally bioavailable inhibitor that targets phosphorylated and nonphosphorylated breakpoint cluster region-Abelson (Bcr-Abl) kinase and overcomes clinically acquired mutation-induced resistance against imatinib” (J Med Chem, 2013).
Calls of active or inactive are those of the source. No cut-off for these calls is given here.

Tests used:
BaF3 [1] = experiment: Antitumor activity against mouse BA/F3 cells expressing BCR-ABL T315I mutant allografted in SCID mouse assessed as suppression of cell proliferation at 5 to 20 mg/kg/day, po qd for 10 days relative to untreated vehicle; type: functional, organism-based
How it was run: (§1)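 Ba/F3 Bcr-Abl T315I cells stably carrying firefly luciferase, in saline, were injected i.v. into SCID nude mice (2 × 10^6 cells/0.1 mL). Imaging began 5−7 days later: i.p. D-luciferin, halothane anaesthesia, images after 5 min. Mice were randomised by signal and dosed by oral gavage once daily for 10 days (5, 10, 20 mg/kg/day; imatinib 100 mg/kg; vehicle). Luminescence was quantified; survival by Kaplan−Meier with log-rank test.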

[2] = Antitumor activity against mouse BA/F3 cells expressing BCR-ABL T315I mutant allografted in SCID mouse assessed as increase in median survival at 10 mg/kg/day, po qd for 10 days; type: functional, BaF3; how it was run: as §1
[3] = target: Tyrosine-protein kinase ABL1 (Homo sapiens, UniProt P00519, H396P); type: cell-based
Rattus norvegicus = experiment: Volume of distribution at steady state in rat at 25 mg/kg, po; type: ADME, organism-based; design: dose 25 mg/kg, route oral; settings: in vivo
How it was run: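 Test compound given to rats as its bismesylate salt in a single dose, 5 mg/kg iv or 25 mg/kg by mouth. Plasma drug levels were monitored after dosing, and PK parameters including Vss were reported per route.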

[4] = target: Angiopoietin-1 receptor (Homo sapiens) (UniProt Q02763); experiment: Binding affinity to TIE2 (unknown origin) at 10 nM after 2 hrs by FRET assay
cells = settings: Mus musculus, BaF3, 72 h
[5] = target: Receptor-type tyrosine-protein kinase FLT3 (Homo sapiens) (UniProt P36888); experiment: Binding affinity to FLT3 (unknown origin) at 10 nM after 2 hrs by FRET assay
BaF3 [6] = experiment: Antitumor activity against mouse BA/F3 cells expressing BCR-ABL T315I mutant allografted in SCID mouse assessed as induction of tumor regression at 20 mg/kg/day, po qd for 14 days; type: functional, organism-based
How it was run: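 Ba/F3 cells stably expressing Bcr-Abl (wild type or mutant) were grown in RPMI 1640 with 10% FBS and no IL-3, then suspended in saline (2.5 × 10^7 cells/mL) and given as 0.2 mL s.c. in the right flank. Groups were randomised at 100−200 mm3. Once-daily oral gavage for 14 days in DMSO/Cremophor/ethanol/saline vehicle; reference imatinib 50 or 100 mg/kg/day. Volume L × W²/2 every 2 days; n = 10; t test versus vehicle.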

BaF3 [7] = experiment: Antitumor activity against mouse BA/F3 cells expressing BCR-ABL F317L mutant allografted in po dosed SCID mouse assessed as reduction of hepatosplenomegaly administered qd for 14 days; type: functional, organism-based
[8] = Half life in rat liver microsomes at 1 uM; type: ADME, Microsome
[9] = target: Tyrosine-protein kinase receptor Tie-1 (Homo sapiens) (UniProt P35590); experiment: Binding affinity to TIE1 (unknown origin) at 10 nM after 2 hrs by FRET assay
[10] = Cytotoxicity against mouse BA/F3 cells expressing BCR-ABL F317L mutant assessed as growth inhibition after 72 hrs by CCK-8 assay; settings: BaF3, 72 h
MOLT-4 = experiment: Cytotoxicity against human MOLT4 cells […] assessed as growth inhibition after 72 hrs by CCK-8 assay; type: functional, cell-based; settings: MOLT-4, 72 h
How it was run: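 Log-phase human leukemia cells were seeded at about 3000 cells/well and treated 24 h later for 72 h. CCK-8 was then incubated with the cells for 3 h and read as OD450 − OD650. Viability was normalized to vehicle wells and cell-free blanks, and IC50 taken as the mean of three experiments.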

[11] = target: T1, Tyrosine-protein kinase ABL1 (Homo sapiens, UniProt P00519, T315I); experiment: Binding affinity to non phosphorylated ABL1 T315I mutant (unknown origin) after 1 hr
K562 = experiment: Antitumor activity against human K562 cells xenografted in mouse assessed as inhibition of tumor growth at 1 mg/kg, po qd for 14 days; type: functional; settings: K562, 336 h, read-out: TGI
How it was run: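 K562 cells in normal saline (2.5 × 10^7 cells/mL, 0.2 mL) injected subcutaneously into right flank; mice randomized when mean tumor volume reached 100−200 mm3. Dosing once daily by oral gavage for 14 consecutive days in 1% DMSO, 22.5% Cremophor, 7.5% ethanol, 69% saline. Tumor volume (L × W2/2) and body weight every 2 days; n = 10/group; unpaired Student's t test vs vehicle.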

[12] = target: Tyrosine-protein kinase ABL1 (Homo sapiens, UniProt P00519); experiment: Binding affinity to phosphorylated wild type ABL1 (unknown origin) after 1 hr
[13] = Mean residence time in rat at 25 mg/kg, po; type: ADME, organism-based; design: dose 25 mg/kg, route oral; settings: in vivo
How it was run: (§2)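 Bismesylate salt given to rats as a single iv dose of 5 mg/kg or a single oral dose of 25 mg/kg. Plasma drug levels were followed over time to derive the PK parameters. The 12 h and 24 h plasma levels come from the oral 25 mg/kg dose.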

[14] = Cytotoxicity against mouse BA/F3 cells expressing wild type BCR-ABL assessed as growth inhibition after 72 hrs by CCK-8 assay; settings: BaF3, 72 h
[15] = target: Tyrosine-protein kinase ABL1 (Homo sapiens, UniProt P00519, G250E); type: cell-based
[16] = Cytotoxicity against mouse BA/F3 cells expressing BCR-ABL E255K mutant assessed as growth inhibition after 72 hrs by CCK-8 assay; settings: BaF3, 72 h
Caco-2 = experiment: Efflux ratio of permeability from […] in human Caco2 cells; type: ADME, cell-based
[17] = Tmax in rat at 25 mg/kg, po; type: ADME, organism-based; design: dose 25 mg/kg, route oral; settings: in vivo; how it was run: as §2
Mus musculus = experiment: Toxicity in human K562 cells xenografted mouse assessed as mortality; type: organism-based; settings: in vivo
How it was run: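 K562 cells suspended in normal saline (2.5 × 10^7 cells/mL), 0.2 mL injected subcutaneously into the right flank. Mice were randomised once mean tumour volume reached 100−200 mm3. Oral gavage once daily for 14 days, in 1% DMSO/22.5% Cremophor/7.5% ethanol/69% saline. Tumour volume (L × W²/2) and body weight taken every 2 days; recurrence followed 20 days after dosing stopped. n = 10/group; unpaired t test versus vehicle.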

[18] = target: T1, Tyrosine-protein kinase ABL1; type: cell-based
BaF3 [19] = experiment: Antitumor activity against mouse BA/F3 cells expressing BCR-ABL E255K mutant allografted in po dosed SCID mouse assessed as reduction of hepatosplenomegaly administered qd for 14 days; type: functional, organism-based
[20] = target: Tyrosine-protein kinase ABL1 (Homo sapiens, UniProt P00519, Y253F); experiment: Inhibition of human recombinant ABL1 Y253F mutant expressed in insect cells after 30 mins by FRET assay; type: cell-based
[21] = Mean residence time in rat at 5 mg/kg, iv; type: ADME, organism-based; design: dose 5 mg/kg, route intravenous; settings: in vivo; how it was run: as §2
BaF3 [22] = experiment: Antitumor activity against mouse BA/F3 cells expressing BCR-ABL T315I mutant allografted in SCID mouse assessed as complete suppression of cell proliferation at 20 mg/kg/day, po qd for 10 days; type: functional, organism-based; how it was run: as §1

Sequence of Tyrosine-protein kinase receptor Tie-1 (Homo sapiens) (P35590 whole entry): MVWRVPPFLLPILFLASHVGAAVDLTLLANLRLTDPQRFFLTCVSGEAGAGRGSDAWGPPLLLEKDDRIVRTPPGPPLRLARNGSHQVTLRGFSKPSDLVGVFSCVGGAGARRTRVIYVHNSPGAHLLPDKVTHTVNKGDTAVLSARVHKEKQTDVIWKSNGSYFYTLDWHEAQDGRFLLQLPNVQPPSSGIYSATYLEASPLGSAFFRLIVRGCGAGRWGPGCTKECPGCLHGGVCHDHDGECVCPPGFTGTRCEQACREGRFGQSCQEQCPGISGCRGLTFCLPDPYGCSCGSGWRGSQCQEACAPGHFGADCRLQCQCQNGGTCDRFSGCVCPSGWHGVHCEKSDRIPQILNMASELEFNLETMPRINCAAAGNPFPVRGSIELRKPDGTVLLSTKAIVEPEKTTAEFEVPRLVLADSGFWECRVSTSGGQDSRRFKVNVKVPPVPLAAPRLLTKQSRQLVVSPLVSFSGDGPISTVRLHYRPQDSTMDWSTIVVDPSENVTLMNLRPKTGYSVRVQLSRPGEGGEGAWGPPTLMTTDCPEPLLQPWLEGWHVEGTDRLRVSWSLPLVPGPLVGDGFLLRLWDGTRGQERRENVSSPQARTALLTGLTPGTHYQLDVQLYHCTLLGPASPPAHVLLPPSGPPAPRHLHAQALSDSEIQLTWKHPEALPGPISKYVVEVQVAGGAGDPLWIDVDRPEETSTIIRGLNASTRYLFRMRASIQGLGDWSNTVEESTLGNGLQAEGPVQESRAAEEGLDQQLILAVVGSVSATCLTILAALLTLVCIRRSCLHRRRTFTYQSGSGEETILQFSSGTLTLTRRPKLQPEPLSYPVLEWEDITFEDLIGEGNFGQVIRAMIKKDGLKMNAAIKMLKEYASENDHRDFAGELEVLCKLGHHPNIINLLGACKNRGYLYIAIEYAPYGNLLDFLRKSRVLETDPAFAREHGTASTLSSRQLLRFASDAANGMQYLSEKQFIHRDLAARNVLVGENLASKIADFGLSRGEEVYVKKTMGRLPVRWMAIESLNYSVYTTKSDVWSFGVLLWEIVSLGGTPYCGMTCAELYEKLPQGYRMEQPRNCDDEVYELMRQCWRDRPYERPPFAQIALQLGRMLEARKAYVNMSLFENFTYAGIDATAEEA
Sequence of Receptor-type tyrosine-protein kinase FLT3 (Homo sapiens) (P36888 whole entry): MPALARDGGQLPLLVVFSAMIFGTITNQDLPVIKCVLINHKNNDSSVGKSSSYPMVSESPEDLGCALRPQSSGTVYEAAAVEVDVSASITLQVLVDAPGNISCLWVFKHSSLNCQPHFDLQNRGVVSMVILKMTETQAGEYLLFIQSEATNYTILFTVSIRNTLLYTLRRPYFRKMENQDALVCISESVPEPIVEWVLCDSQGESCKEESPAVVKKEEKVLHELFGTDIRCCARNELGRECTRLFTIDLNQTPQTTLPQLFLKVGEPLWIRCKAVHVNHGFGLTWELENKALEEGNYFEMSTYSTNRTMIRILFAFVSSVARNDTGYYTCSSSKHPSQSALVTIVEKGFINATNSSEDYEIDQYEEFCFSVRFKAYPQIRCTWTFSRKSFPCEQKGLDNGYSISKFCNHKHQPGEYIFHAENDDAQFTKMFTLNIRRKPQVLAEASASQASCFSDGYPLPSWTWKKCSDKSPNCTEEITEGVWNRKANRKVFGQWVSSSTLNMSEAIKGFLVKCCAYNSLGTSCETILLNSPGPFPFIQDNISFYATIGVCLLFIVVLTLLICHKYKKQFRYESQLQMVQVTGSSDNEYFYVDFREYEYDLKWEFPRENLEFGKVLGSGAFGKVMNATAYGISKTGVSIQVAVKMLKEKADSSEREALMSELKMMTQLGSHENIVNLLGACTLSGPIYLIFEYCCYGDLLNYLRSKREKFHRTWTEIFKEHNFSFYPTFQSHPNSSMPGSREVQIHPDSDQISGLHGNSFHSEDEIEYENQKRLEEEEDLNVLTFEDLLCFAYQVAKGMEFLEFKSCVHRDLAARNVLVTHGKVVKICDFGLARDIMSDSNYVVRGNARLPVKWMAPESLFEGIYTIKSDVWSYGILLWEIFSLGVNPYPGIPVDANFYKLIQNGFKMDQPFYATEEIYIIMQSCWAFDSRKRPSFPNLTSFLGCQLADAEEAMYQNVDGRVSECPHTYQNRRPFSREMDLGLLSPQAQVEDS
Sequence of Angiopoietin-1 receptor (Homo sapiens) (Q02763 whole entry): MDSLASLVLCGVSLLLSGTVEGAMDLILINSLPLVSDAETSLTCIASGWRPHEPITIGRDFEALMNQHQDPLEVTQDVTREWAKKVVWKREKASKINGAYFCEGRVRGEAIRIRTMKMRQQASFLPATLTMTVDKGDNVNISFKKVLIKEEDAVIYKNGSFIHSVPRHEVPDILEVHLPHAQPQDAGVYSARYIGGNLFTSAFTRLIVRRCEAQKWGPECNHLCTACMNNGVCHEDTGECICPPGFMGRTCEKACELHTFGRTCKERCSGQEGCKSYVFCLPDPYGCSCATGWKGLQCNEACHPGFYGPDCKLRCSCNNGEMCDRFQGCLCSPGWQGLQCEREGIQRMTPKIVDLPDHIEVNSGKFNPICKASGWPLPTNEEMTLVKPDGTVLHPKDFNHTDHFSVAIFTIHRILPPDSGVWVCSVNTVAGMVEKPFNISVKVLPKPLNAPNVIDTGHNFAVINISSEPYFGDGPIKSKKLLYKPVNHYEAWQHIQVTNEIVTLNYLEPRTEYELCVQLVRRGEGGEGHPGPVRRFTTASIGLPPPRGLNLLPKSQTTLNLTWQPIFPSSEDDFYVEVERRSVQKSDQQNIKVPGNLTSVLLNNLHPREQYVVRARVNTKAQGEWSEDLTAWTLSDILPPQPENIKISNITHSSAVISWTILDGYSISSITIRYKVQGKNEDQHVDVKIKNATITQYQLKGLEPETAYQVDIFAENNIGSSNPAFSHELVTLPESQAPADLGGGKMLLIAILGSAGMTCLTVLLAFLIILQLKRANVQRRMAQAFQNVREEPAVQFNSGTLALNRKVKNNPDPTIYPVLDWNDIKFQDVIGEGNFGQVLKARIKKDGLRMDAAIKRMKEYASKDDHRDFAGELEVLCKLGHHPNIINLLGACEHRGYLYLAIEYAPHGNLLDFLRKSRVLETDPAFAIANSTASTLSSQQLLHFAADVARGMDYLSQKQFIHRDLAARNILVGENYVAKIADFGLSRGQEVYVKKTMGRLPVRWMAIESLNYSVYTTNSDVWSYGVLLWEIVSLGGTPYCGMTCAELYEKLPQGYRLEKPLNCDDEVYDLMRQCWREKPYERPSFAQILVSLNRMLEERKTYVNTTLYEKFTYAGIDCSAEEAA

Cc1ccc(C(=O)Nc2ccc(CN3CCN(C)CC3)c(C(F)(F)F)c2)cc1C#Cc1cnc2[nH]ncc2c1 [OLVEREMBATINIB]
Activity (BaF3 [1]): Active
Survival [2]: 24.6 days
IC50 [3]: 0.35 nM
Vdss (Rattus norvegicus): 53.2 L/kg
Activity [4]: inactive
IC50 (cells): 6 nM
Activity [5]: inactive
Activity (BaF3 [6]): Active
Activity (BaF3 [7]): Active
half-life at 1 µM [8]: 56 min
Activity [9]: inactive
IC50 [10]: 2.7 nM
IC50 (MOLT-4): 26.3 nM
Kd [11]: 0.71 nM
inhibition in vivo at 1 mg/kg (K562): 68.3%
Kd [12]: 0.34 nM
MRT [13]: 17.9 h
IC50 [14]: 1 nM
IC50 [15]: 0.71 nM
IC50 [16]: 3.5 nM
Ratio (Caco-2): 0.9
Tmax [17]: 4 h
Activity (Mus musculus): Non-toxic
IC50 [18]: 0.68 nM
Activity (BaF3 [19]): Active
IC50 [20]: 0.35 nM
MRT [21]: 6.7 h
Activity (BaF3 [22]): Active
